Active and inactive are the calls of the source. The rule behind the calls is not given here.
Experiments:
Cannabinoid receptor 2 [1] = biological target: T1, Cannabinoid receptor 2 (Homo sapiens, UniProt P34972); assay: Displacement of [3H]CP-55940 from human recombinant CB2 receptor expressed in CHO cells; format: cell-based
Cannabinoid receptor 1 [2] = biological target: T2, Cannabinoid receptor 1 (Homo sapiens, UniProt P21554); assay: Displacement of [3H]CP-55940 from human recombinant CB1 receptor expressed in CHO cells; format: cell-based
Cannabinoid receptor 1 [3] = biological target: T2, Cannabinoid receptor 1; assay: Agonist activity at human recombinant CB1 receptor expressed in CHO cells assessed as effect on CP-55940 induced PLA2 activation by [3H]arachidonic acid release assay; format: functional, cell-based; conditions: for Kb: read-out: pA2 (converted)
Cannabinoid receptor 2 [4] = biological target: T1, Cannabinoid receptor 2; assay: Inverse agonist activity at human recombinant CB2 receptor expressed in CHOK1 cells assessed as effect on forskolin-stimulated adenylate cyclase activity by cAMP accumulation assay; format: functional, cell-based, CHO-K1
Method in brief: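 CHO-K1 cells expressing human CB2, grown in serum-supplemented medium with glutamine, Hygromycin B and G418 at 37 °C, 5% CO2. Confluent cells loaded with [3H]adenine for 2 h, then 20 min in PBS with 1 mM IBMX and 3×10^-7 M forskolin ± compound (10^-10–10^-6 M). Stopped with TCA; [3H]cAMP/[3H]ATP separated on Dowex/alumina, scintillation counted, basal subtracted; […], two independent experiments in triplicate.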

Rattus norvegicus = assay: Neuroprotective activity in Lewis rat assessed as reduction of experimental autoallergic encephalomyelitis-induced motor deficits at 20 mg/kg, po qd for 11 days; format: functional, organism-based; design: dose 20 mg/kg
Method in brief: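 Male Lewis rats, 175–225 g, inoculated day 0 by subcutaneous hind-paw injection, under isoflurane, of a saline emulsion of complete Freund adjuvant, M. tuberculosis H37RA and guinea pig myelin basic protein. Oral dosing once daily from day one. Motor dysfunction scored daily on a 0–10 scale, with body weights; paralysis intensity analysed as AUC and average score.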

T2 sequence (P21554 whole entry): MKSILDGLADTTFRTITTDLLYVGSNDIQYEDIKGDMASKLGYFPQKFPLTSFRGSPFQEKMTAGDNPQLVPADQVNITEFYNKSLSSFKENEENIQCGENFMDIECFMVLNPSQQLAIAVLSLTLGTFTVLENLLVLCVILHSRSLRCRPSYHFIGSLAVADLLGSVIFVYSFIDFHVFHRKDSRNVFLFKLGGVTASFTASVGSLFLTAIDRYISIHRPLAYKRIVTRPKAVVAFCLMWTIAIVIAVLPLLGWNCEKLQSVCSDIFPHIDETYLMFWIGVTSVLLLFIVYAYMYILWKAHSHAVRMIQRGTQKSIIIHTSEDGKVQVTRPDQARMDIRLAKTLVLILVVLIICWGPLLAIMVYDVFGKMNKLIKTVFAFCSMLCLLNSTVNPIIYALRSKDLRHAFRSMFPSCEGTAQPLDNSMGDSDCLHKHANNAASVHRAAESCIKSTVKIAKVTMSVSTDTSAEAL
T1 sequence (P34972 whole entry): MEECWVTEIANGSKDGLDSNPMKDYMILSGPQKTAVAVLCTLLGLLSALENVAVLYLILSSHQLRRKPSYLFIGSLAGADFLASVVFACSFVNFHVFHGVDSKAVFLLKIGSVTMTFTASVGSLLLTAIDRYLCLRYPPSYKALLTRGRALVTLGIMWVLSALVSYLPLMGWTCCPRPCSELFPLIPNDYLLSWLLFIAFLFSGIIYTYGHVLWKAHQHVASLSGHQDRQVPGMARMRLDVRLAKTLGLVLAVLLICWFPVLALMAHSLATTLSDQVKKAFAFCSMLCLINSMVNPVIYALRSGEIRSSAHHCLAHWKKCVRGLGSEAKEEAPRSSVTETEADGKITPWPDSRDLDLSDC

SMILES | Ki (Cannabinoid receptor 2 [1]) [nM] | Ki (Cannabinoid receptor 1 [2]) [nM] | EC50 (Cannabinoid receptor 1 [3]) [nM] | Kb (Cannabinoid receptor 1 [3]) [nM] | EC50 (Cannabinoid receptor 2 [4]) [nM] | Activity (Rattus norvegicus) | pA2 (Cannabinoid receptor 1 [3]; cho)
CCCCC1=NN(C(=O)NC(C)(C)c2ccccc2)C(C)(C)C1c1ccccc1 (stereo unspecified) | 11.9 | 9 |  |  |  |  | 
CCCCCC1=NN(C(=O)NCC2CCCCC2)CC1c1ccccc1 (stereo unspecified) | 53 | 15.3 |  |  |  |  | 
CCCCCC1=NN(C(=O)NCC23CC4CC(CC(C4)C2)C3)CC1c1ccccc1 (stereo unspecified) |  | 16.1 |  |  |  |  | 
CCCCCC1=NN(C(=O)Nc2ccccc2C(F)(F)F)CC1c1ccccc1 (stereo unspecified) | 15 | 70 |  |  |  |  | 
CCCCCC1=NN(C(=O)NC2CCCCCC2)CC1c1ccccc1 (stereo unspecified) | 19.8 | 15.3 |  |  |  |  | 
CCCCCC1=NN(C(=O)c2cccc3ccccc23)CC1c1ccccc1 (stereo unspecified) | 103 | 164 | 31.6 |  |  |  | 
CCCCC1=NN(C(=O)NC(C)(C)c2ccc(F)cc2)CC1c1cccc(F)c1 (stereo unspecified) | 74 | 44.9 | 100 |  |  |  | 
CCCCCC1=NN(C(=O)NC2CCCCC2)CC1c1ccccc1 (stereo unspecified) | 79 | 52 |  |  |  |  | 
CCCCCN1N=C(C(=O)N[C@H]2C[C@H]3CC[C@]2(C)C3(C)C)CC1c1ccccc1F (stereo partly specified) | 9.1 | 6.1 | 3.98 | 7.94 |  |  | 
CCCCC1=NN(C(=O)NC(C)(C)c2ccccc2)CC1c1ccsc1 (stereo unspecified) | 62 | 19.3 | 39.8 |  |  |  | 
CCCCCC1=NN(C(=O)N[C@H]2C[C@H]3CC[C@]2(C)C3(C)C)CC1c1ccccc1 (stereo in doubt; 9) | 7.4 | 28.5 | 0.631 | 7.94 |  |  | 
CCCCCN1N=C(C(=O)NC(C)(C)c2ccc(F)cc2)CC1c1ccccc1 (stereo unspecified) | 121 | 118 | 3.98 | 7.94 |  |  | 
CCCCCCC(C)(C)c1cc(O)c2c(c1)OC(C)(C)[C@@H]1CCC(=O)C[C@@H]21 [NABILONE] | 17.6 | 5.1 | 3.98 |  |  |  | 
CCCCCC1=NN(C(=O)NC2CCCc3ccccc32)CC1c1ccccc1 (stereo unspecified) | 22.5 | 33.1 |  |  |  |  | 
CCCCCC1=NN(C(=O)NC2CCCCCCC2)CC1c1ccccc1 (stereo unspecified) | 26.6 | 11.9 |  |  |  |  | 
CCCCCC1=NN(C(=O)NC[C@@H]2CC[C@H]3C[C@@H]2C3(C)C)CC1c1ccccc1 (stereo partly specified) | 13.3 | 15.6 | 2000 |  |  |  | 
CCCCCC1=NN(C(=O)NC23CC4CC(CC(C4)C2)C3)CC1c1ccccc1 (stereo unspecified) | 14.9 | 68 | 398 |  |  |  | 
CCCCC1=NN(C(=O)NC(C)(C)c2ccc(F)cc2)CC1c1ccccc1F (stereo unspecified) | 89 | 32 | 126 |  |  |  | 
CCCCCC1=NN(C(=O)N[C@H]2CC3CC[C@]2(C)C3(C)C)CC1c1ccccc1 (single isomer, unassigned) | 36 | 46.8 | 158 |  |  |  | 
CCCCCN1N=C(C(=O)N[C@H]2C[C@H]3CC[C@]2(C)C3(C)C)CC1c1ccccc1 (stereo partly specified) | 20.1 | 4.7 | 5.01 | 7.94 |  |  | 
CCCCC1=NN(C(=O)NC(C)(C)c2ccccc2)CC1c1ccccc1 (stereo unspecified) | 35.6 | 14.2 | 3.98 |  |  |  | 
CCCCC1=NN(C(=O)N[C@H]2C[C@H]3CC[C@]2(C)C3(C)C)C(C)(C)C1c1ccccc1 (stereo partly specified) | 3.4 | 16.1 |  |  |  |  | 
CCCCCC1=NN(C(=O)NC2C3CC4CC(C3)CC2C4)CC1c1ccccc1 (stereo unspecified) | 6.3 | 6.4 | 25.1 |  |  |  | 
CCCCCC1=NN(C(=O)NCc2ccccc2)CC1c1ccccc1 (stereo unspecified) | 260 | 51 | 398 |  |  |  | 
CCCCCC1=NN(C(=O)NC(C)(C)c2ccccc2)CC1c1ccccc1 (stereo unspecified) | 17.6 | 3.26 | 3.98 |  |  |  | 
CCCCCC1=NN(C(=O)NC2C[C@H]3CCC2(C)C3(C)C)CC1c1ccccc1 (single isomer, unassigned) | 5.3 | 8.3 | 3.98 |  | 3.16 | Active | 8.1
CCCCCN1N=C(C(=O)NC2C3CC4CC(C3)CC2C4)CC1c1ccccc1 (stereo unspecified) | 7.1 | 9.2 |  | 7.94 |  |  | 
CCCCCC1=NN(C(=O)Nc2cccc3ccccc23)CC1c1ccccc1 (stereo unspecified) | 36.6 | 7.4 | 1580 |  |  |  | 

— ChEMBL document CHEMBL1221318, “Two distinct classes of novel pyrazolinecarboxamides as potent cannabinoid CB1 receptor agonists” (Bioorg Med Chem Lett, 2010)
